This note sets out measurements from ChEMBL document CHEMBL3526015, “Metabolism of the c-Fos/activator protein-1 inhibitor T-5224 by multiple human UDP-glucuronosyltransferase isoforms” (Drug Metab Dispos, 2011).

Data set [1] can be described thus: Drug metabolism assessed as human CYP2C9*1-mediated metabolite formation at 2 uM after 30 mins by HPLC method. The conditions noted are these: 0.5 h. The data set is classed as ADME. A digest of the protocol:
(§1)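 Each recombinant human P450 was used at 50 pmol/mL with an NADPH-generating system and 2 μM 14C-T-5224 (0.5% DMSO final). Buffer was 100 mM Tris-HCl pH 7.5, except 100 mM potassium phosphate pH 7.4 for CYP2A6 and CYP2C9*1. Incubation ran 30 min at 37°C and was stopped with acetonitrile/methanol. Radioactive metabolite peaks were detected by C18 HPLC.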

The test system of data set [2] is Liver microsome. Kind of data set: Drug metabolism in human liver microsomes assessed as T-5224 hydroxyl O-glucuronide formation per mg protein after 10 to 60 mins by HPLC method. The data set is classed as ADME. The essentials:
(§2)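 Pooled liver (0.5 mg protein/mL) or intestinal (0.25 mg protein/mL) microsomes in 50 mM Tris-HCl pH 7.5, 8 mM MgCl2, alamethicin, 2% DMSO. T-5224 at 1–50 μM, 5 min preincubation at 37°C, started with 2 mM UDPGA. Incubated 10 min, or 20 min for intestinal microsomes at 1–5 μM. Acetonitrile stop, glucuronides by HPLC at 290 nm. Triplicates fitted to a substrate-inhibition model.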
Background: Microsomes from liver hold many membrane-bound enzymes, among them those of drug oxidation.

For data set [3], the system named is Liver microsome. Nature of the data set: Drug metabolism in human liver microsomes assessed as T-5224 hydroxyl O-glucuronide formation after 10 to 60 mins by HPLC method. The data set is classed as ADME. The essentials: as §2
In data set [4] the target is T1, Cytochrome P450 2A6 (Homo sapiens, UniProt P11509).
T1 sequence (P11509 whole entry): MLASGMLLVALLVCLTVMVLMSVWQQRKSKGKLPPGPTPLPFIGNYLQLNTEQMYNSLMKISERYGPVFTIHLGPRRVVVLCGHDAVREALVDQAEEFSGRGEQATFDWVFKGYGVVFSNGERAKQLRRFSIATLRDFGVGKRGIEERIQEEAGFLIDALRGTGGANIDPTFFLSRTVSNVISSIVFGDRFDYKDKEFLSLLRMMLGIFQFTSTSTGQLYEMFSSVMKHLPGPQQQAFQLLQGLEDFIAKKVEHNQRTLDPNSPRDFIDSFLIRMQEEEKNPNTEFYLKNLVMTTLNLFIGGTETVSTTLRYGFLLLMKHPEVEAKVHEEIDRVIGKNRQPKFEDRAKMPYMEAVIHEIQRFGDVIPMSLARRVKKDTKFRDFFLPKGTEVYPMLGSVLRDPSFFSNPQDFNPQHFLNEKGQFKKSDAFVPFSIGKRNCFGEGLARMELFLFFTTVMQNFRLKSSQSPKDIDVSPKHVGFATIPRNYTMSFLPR
Kind of data set: Drug metabolism assessed as human CYP2A6-mediated metabolite formation at 2 uM after 30 mins by HPLC method. The data set is classed as ADME. The conditions noted are these: recombinant enzyme, 0.5 h. A digest of the protocol:
as §1

For data set [5], the target named is T2, UDP-glucuronosyltransferase 1A1 (Homo sapiens, UniProt P22309).
T2 sequence (P22309 whole entry): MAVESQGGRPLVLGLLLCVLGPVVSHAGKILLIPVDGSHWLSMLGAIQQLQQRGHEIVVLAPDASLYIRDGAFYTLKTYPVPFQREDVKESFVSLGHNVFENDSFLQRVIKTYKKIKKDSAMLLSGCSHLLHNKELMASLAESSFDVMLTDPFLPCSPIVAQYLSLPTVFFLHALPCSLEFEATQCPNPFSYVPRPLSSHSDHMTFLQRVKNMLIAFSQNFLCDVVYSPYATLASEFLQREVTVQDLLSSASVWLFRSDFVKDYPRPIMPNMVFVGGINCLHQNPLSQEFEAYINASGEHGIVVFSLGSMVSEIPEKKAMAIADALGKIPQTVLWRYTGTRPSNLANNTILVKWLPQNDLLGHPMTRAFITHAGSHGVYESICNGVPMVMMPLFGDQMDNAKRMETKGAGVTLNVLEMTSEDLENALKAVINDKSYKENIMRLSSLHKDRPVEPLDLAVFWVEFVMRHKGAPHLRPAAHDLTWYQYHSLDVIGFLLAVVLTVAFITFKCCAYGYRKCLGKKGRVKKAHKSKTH
Nature of the data set: Drug metabolism assessed as human UGT1A1-mediated T-5224 acyl O-glucuronide formation at 10 uM […] in presence of beta-estradiol by HPLC method. It is filed as ADME. The conditions noted are these: recombinant enzyme. A digest of the protocol: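 Pooled human liver microsomes or recombinant UGT1A1 were incubated with 10 μM T-5224, 2 mM UDPGA and β-estradiol at 0–500 μM (2% DMSO), in Tris-HCl/MgCl2/alamethicin buffer. Incubation was 10 min (liver microsomes) or 60 min (UGT1A1) at 37°C. G2/G3 were read by HPLC at 290 nm, as mean ± SD, n = 3.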

Data set [6] can be described thus: Drug metabolism in human intestinal microsomes assessed as T-5224 acyl O-glucuronide formation per mg protein after 10 to 60 mins by HPLC method. It is filed as ADME, Intestine, Microsome. The essentials: (§3)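 Pooled liver microsomes (0.5 mg/mL) were incubated 10 min. Pooled intestinal microsomes (0.25 mg/mL) ran 10 min at T-5224 10–50 μM and 20 min at 1–5 μM. Buffer was 50 mM Tris-HCl pH 7.5 with 8 mM MgCl2, alamethicin and 2 mM UDPGA, at 37°C, in triplicate. Glucuronides G2/G3 were read by HPLC at 290 nm and fitted for Vmax/Km.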

Data set [7] relates to Liver microsome. Nature of the data set: Drug metabolism in human liver microsomes assessed as Vmax/Km ratio for T-5224 acyl O-glucuronide formation per mg protein after 10 to 60 mins by HPLC method. It is filed as ADME. The essentials: as §2
Data set [8] in a line: Substrate inhibition of T-5224 hydroxyl O-glucuronide formation in human intestinal microsomes after 10 to 60 mins by HPLC method. Further details: species or system Intestine, Microsome. The essentials:
as §2

Data set [9] can be described thus: Drug metabolism in human intestinal microsomes assessed as T-5224 hydroxyl O-glucuronide formation after 10 to 60 mins by HPLC method. It is filed as ADME, Intestine, Microsome. A digest of the protocol: as §3
Data set [10] deals with Liver microsome. Kind of data set: Drug metabolism in human liver microsomes assessed as T-5224 hydroxyl O-glucuronide formation at 10 uM after 10 mins in presence of beta-estradiol by HPLC method. The data set is classed as ADME. A digest of the protocol: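 Pooled liver microsomes (0.5 mg protein/mL) with 10 μM T-5224, 2 mM UDPGA and β-estradiol at 0–500 μM, 2% DMSO, in 50 mM Tris-HCl pH 7.5, 8 mM MgCl2 and alamethicin. Incubated 10 min at 37°C, stopped with acetonitrile. Glucuronides measured by HPLC at 290 nm; mean ± SD, n = 3.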

The subject of data set [11] is Liver microsome. Kind of data set: Drug metabolism in human liver microsomes assessed as T-5224 acyl O-glucuronide formation after 10 to 60 mins by HPLC method. It is filed as ADME. A digest of the protocol: as §3
The subject of data set [12] is Liver microsome. Nature of the data set: Drug metabolism in human liver microsomes assessed as Vmax/Km ratio for T-5224 hydroxyl O-glucuronide formation per mg protein after 10 to 60 mins by HPLC method. The data set is classed as ADME. A digest of the protocol:
as §2

In data set [13] the target is Liver microsome. Kind of data set: Substrate inhibition of T-5224 acyl O-glucuronide formation in human liver microsomes after 10 to 60 mins by HPLC method. A digest of the protocol: as §2

For `O=C(O)CCc1cc(C(=O)c2ccc(OC3CCCC3)cc2O)ccc1OCc1ccc2c(O)noc2c1`, the Drug metabolism result in [1] is given as “metabolite_not_detected”; in data set [4], “metabolite_not_detected”; in data set [5], “metabolite_not_detected”; in data set [10], “metabolite_detected”. The values for the Vmax in [2] and in [6] were 305 pmol/min and 241 pmol/min, respectively. Moreover, the Km – broadly, the concentration of substrate that gives half-maximal velocity – in [3] is 15.7 µM; in data set [9], 3.06 µM; in [11], 4.93 µM. In addition, the Vmax/Km in [7] is 44 µL/min; in [12], 19.5 µL/min. The Ki in data set [8] worked out at 58 µM; in data set [13] it was 13.2 µM.
